Screening data: PubChem BioAssay, several laboratories
Neddyl block – blocks human cullin neddylation | P61081+Q13564 | TR-FRET cullin neddylation, biochemical | inhibition, % at 25 µM | actives 0.58% (n = 360,000) | AID 651699; in the data active means inhibition above about 36%
UCH37 inh – human UCH37 deubiquitinating enzyme inhibition; Q9Y5K5; purified proteasome/UCH37, Ub-AMC cleavage fluorescence; inhibition, % (concentration not given with the values); actives 0.33% (n = 330,000); AID 588478;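 active means mean inhibition over replicate wells above about 20%, limit read from the data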
Target sequence (Q9Y5K5 whole entry, looked up): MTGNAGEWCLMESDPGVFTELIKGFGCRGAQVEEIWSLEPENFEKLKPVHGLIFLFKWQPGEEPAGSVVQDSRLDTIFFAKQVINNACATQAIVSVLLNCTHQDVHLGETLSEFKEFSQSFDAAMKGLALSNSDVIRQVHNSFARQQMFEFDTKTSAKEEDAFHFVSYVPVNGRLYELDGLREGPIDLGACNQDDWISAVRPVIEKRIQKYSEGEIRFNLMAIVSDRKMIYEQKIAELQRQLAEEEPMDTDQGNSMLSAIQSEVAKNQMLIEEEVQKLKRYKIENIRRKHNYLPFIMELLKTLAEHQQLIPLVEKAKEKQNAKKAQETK
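Material: human UCH37 enzyme supplied as purified proteasome complex / Amount: 0.15 nM proteasome as dispensed / Buffer or medium: pH 7.4 Tris-HCl (50 mM) with ovalbumin, ATP-MgCl2, DTT / Times: preincubation 30 min, reaction 25 min, room temperature / Technique: AMC fluorescence from Ub-AMC cleavage, excitation 355 nm, emission 460 nm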
CTSL1 counter – blocks F. hepatica cathepsin L1 in PFM18AAP counter-screen | recombinant F. hepatica cathepsin L1, Z-Leu-Arg-MCA fluorescence | inhibition, % at 5.96 µM | actives 0.49% (n = 300,000) | AID 1906;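 active means inhibition above the mean of all tested compounds plus 3 SD, set per screening campaign, cut at about 17% in these data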
SUMO HTRF inh – blocks human SUMOylation mediated by UBC9; inhibition, % at 35 µM; HTRF SUMOylation assay, SAE1/SAE2 + UBC9, in vitro; P63279; AID 2006; actives 0.36% (n = 290,000); in the data active means inhibition above about 50%, passing the limit was not always enough
Target sequence (P63279 whole entry, looked up): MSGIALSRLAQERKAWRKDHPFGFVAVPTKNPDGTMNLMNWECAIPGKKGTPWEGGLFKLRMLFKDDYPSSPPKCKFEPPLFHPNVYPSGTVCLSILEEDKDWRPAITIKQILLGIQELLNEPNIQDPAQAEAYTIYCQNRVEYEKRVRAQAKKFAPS
Neddyl conf – cullin neddylation inhibition, confirmation; AID 652217; calls only at 25 µM; actives 13% (n = 1,800); TR-FRET cullin neddylation biochemical assay; shares compounds with Neddyl block; in the data active means inhibition above about 40%;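 further: neddylation substrate is the cullin 1 ring ligase complex with SKP2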
Large screens that a line does not name were inactive (follow-up assays come after a bar, where shown). Shown are actives, neighbours in structure and some others; about 1.4% of the full set was active somewhere.

C(=Nc1nc2ccccc2n1CCN1CCCCC1)c1ccc2c(c1)OCO2	none (no result: Neddyl block, CTSL1 counter, SUMO HTRF inh)
CN(C)c1ccc(-c2[nH][nH]c(=O)c2NC(=O)c2ccccn2)cc1	Neddyl block 45.5 (no result: UCH37 inh, CTSL1 counter, SUMO HTRF inh) | Neddyl conf inactive
CN(C)CCN(Cc1cc2cc3c(cc2[nH]c1=O)OCO3)C(=S)NCC1CCCO1 (stereo not given)	Neddyl block 41 | Neddyl conf inactive
COc1c2c(cc3oc(CO[C@@H]4O[C@H](CO)[C@@H](O)[C@H](O)[C@H]4O)cc(=O)c13)O[C@H](C(C)(C)O)C2	Neddyl block 34.8 (no result: CTSL1 counter, SUMO HTRF inh) | Neddyl conf inactive
CC(C)Cc1nc(N2CCN(C(=O)c3ccco3)CC2)c(C#N)c2c1CCCC2	none
O=C1c2ccccc2C(=O)N1/N=C/c1ccc(O)c(O)c1O	SUMO HTRF inh 72 (no result: UCH37 inh, CTSL1 counter)
O=S(=O)(c1ccc(Cl)cc1)N1c2ccccc2Oc2nc3ccccc3nc21	Neddyl block 41 | Neddyl conf inactive
Cc1cccn2c(/C=N/OCc3cccc(F)c3)c(-c3ccc(Cl)cc3)nc12	Neddyl block 48 (no result: UCH37 inh) | Neddyl conf inactive
CCOc1cc(NC(=O)C2CC2)c(OCC)cc1NC(=O)c1ccccc1OCC	Neddyl block 50
Cc1cc(C=NNC(=O)c2cccc(F)c2)c(C)n1-c1ccccc1	none (no result: Neddyl block, CTSL1 counter, SUMO HTRF inh)
O=C(Nc1ccc2nc(-c3cccnc3)[nH]c2c1)C1CCCCC1	Neddyl block 40 | Neddyl conf inactive
COc1ccc(C[C@H]2c3cc(O)c(OC)cc3CC[N+]2(C)[O-])cc1O (stereo not given in full)	Neddyl block 46 | Neddyl conf active
COc1ccc2oc(=O)c(C(=O)NCCc3ccc(OC)c(OC)c3)cc2c1	Neddyl block 48.2 | Neddyl conf inactive
COc1ccc(CC(=O)N2CCN(C(=O)Cc3ccc(OC)cc3)CC2)cc1	none
Cc1nnc2ccc(N3CCCCC3)nn12	none
Nc1nnc(CC(=O)NN=Cc2cc([N+](=O)[O-])cc(Br)c2O)s1	none (no result: Neddyl block, CTSL1 counter, SUMO HTRF inh)
COc1ccc2oc(C(=O)CCC(=O)O)c(N)c2c1	Neddyl block 48 | Neddyl conf inactive
c1ccc(Cn2c(-c3ccccc3)nc3nc4ccccc4nc32)cc1	Neddyl block 44.3 | Neddyl conf inactive
N#Cc1cccnc1N1CCN(C(=O)c2ccco2)CC1	Neddyl block 49 | Neddyl conf inactive
COc1ccccc1NCC(=O)NN=C(C)c1ccc(Br)s1	none (no result: Neddyl block, CTSL1 counter, SUMO HTRF inh)
O=[N+]([O-])c1cc(Cl)c(O)c2ncccc12	UCH37 inh 25, SUMO HTRF inh 59 (no result: CTSL1 counter)
Cc1nn(-c2ccccc2)c2c1C(c1ccc(O)c(O)c1)N1C(=N2)C(Nc2ccccc2)=Nc2ccccc21 (stereo not given)	CTSL1 counter 38
CN1CCN(CC(=O)Nc2cc(N(C)C)nc3ccccc23)CC1	Neddyl block 40 | Neddyl conf inactive
CCOC(=O)N1CCN(C(=O)c2ccc3oc(CCc4ccccc4)nc3c2)CC1	none (no result: UCH37 inh, CTSL1 counter, SUMO HTRF inh)
CCOC(=O)C1CCN(c2cc3c(cc2NC(=O)c2ccccc2OCC)n(C)c(=O)n3C)CC1	Neddyl block 46 | Neddyl conf inactive
CC(O)C(=O)NN=Cc1cccc2ccccc12 (stereo not given)	none (no result: Neddyl block, CTSL1 counter, SUMO HTRF inh)
O=C(CCCOc1ccc(Cl)cc1Cl)NN=Cc1ccccc1O	none (no result: Neddyl block, CTSL1 counter, SUMO HTRF inh)
Cc1ccc(C(=O)N/N=C/c2ccc(N3CCOCC3)cc2)c(C)c1	Neddyl block 40.6 (no result: UCH37 inh) | Neddyl conf inactive
O=[N+]([O-])c1ccc(-n2nnnc2-c2ccccc2)cc1	none
O=C(O)c1ccc(NC(=O)c2cccc(C(=O)Nc3ccc(C(=O)O)cc3)n2)cc1	none
CCOc1ccc(C(=O)N/N=C/c2ccc(-c3ccc(S(=O)(=O)Nc4ncccn4)cc3)o2)cc1	Neddyl block 57.1 (no result: UCH37 inh) | Neddyl conf active
CC(C)(C)S(=O)(=O)C(C#N)=NNc1ccc(S(C)(=O)=O)cc1	none (no result: Neddyl block, CTSL1 counter, SUMO HTRF inh)
CCn1cc(C=NNC(=O)Cc2ccc([N+](=O)[O-])cc2)c(C)n1	none (no result: Neddyl block, CTSL1 counter, SUMO HTRF inh)
O=C(NCCN1CCCCCC1)C1CCC(CNS(=O)(=O)c2cccc3cccnc23)CC1 (stereo not given)	CTSL1 counter 39
COc1ccc(NC(C)C(=O)NN=Cc2ccccc2OCc2ccc(Br)cc2)cc1 (stereo not given)	none (no result: Neddyl block, CTSL1 counter, SUMO HTRF inh)
CCc1[nH]nc(C(=O)NN=Cc2ccncc2)c1C	none (no result: Neddyl block, CTSL1 counter, SUMO HTRF inh)
O=C(CC12CC3CC(CC(C3)C1)C2)NN=Cc1ccc[nH]1	none (no result: Neddyl block, CTSL1 counter, SUMO HTRF inh)
CC(Cn1nnc([N+](=O)[O-])n1)=NNC(=O)c1ccc(O)cc1	none (no result: Neddyl block, CTSL1 counter, SUMO HTRF inh)
